# In the library only some 2.2% were active in any assay of this set; here they are far more common.
# Exocytosis inh – LAMP-1 surface exposure blockers, TALL-104 cells – cell-based, flow cytometry, MLPCN library, primary screen. TALL-104 LAMP-1 surface exposure; cells stimulated with thapsigargin and PMA. inhibition, % at 10 µM. 360,000 tested, 0.66% active;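 active = inhibition above about 55%, limit read from the data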
# PfG6PD inh – PfG6PD enzyme inhibitors, primary screen, biochemical, fluorescence intensity, uHTS | inhibition, % at 20 µM | PfGluPho enzyme, NADPH resazurin-diaphorase fluorescence | 350,000 tested, 0.78% active | AID 504690, 2011;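 active = inhibition reaching at least a set limit at 20 µM in the primary screen, cut at about 59% in these data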;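 also: 0% = DMSO wells with substrate and 100% = DMSO wells lacking glucose-6-phosphate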
# ABHD5-PLIN5 inh – ABHD5-PLIN5 interaction inhibitors, primary screen, cell lysate, split luciferase complementation, luminescence | 360,000 tested, 0.78% active | inhibition, % at 4 µM | Split G. princeps luciferase complementation, 4 h | Perilipin-5 (Homo sapiens) + 1-acylglycerol-3-phosphate O-acyltransferase ABHD5 (Homo …;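 active = inhibition above the mean inhibition across every tested compound plus 3 SD, cut at about 22% in these data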;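 also: 0% = DMSO only wells and the 100% control is not disclosed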
# Target sequence (Q00G26 whole entry, looked up): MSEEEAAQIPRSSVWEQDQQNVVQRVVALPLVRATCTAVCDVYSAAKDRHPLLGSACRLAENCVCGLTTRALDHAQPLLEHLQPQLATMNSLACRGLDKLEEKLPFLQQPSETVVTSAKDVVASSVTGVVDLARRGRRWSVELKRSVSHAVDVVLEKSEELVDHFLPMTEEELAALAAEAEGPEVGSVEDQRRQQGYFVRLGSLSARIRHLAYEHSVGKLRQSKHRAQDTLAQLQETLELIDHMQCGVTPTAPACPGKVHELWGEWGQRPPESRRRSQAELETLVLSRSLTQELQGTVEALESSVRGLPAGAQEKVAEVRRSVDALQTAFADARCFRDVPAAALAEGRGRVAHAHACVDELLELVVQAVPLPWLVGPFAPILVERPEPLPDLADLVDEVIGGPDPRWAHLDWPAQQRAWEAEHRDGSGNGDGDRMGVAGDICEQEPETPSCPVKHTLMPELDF
# Target sequence (Q8WTS1 whole entry, looked up): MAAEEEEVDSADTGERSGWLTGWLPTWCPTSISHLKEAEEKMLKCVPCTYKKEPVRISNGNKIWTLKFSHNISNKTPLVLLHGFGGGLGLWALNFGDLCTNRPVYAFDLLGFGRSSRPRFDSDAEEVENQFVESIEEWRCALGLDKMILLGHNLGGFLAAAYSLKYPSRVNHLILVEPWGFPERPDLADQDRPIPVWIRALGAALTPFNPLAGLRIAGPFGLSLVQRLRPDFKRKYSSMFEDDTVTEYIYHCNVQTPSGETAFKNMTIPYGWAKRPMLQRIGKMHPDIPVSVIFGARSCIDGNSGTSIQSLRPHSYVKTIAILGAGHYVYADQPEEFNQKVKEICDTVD
# HKDC1 inh – HKDC1 hexokinase inhibitors, primary screen, biochemical, fluorescence, uHTS. Q2TB90. recombinant HKDC1, G6PDH/diaphorase resazurin coupled fluorescence. inhibition, % at 20 µM. 340,000 tested, 0.16% active;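 active = inhibition above about 35% when tested at 20 µM, limit read from the data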;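 also: plate controls were DMSO wells with enzyme for no effect and DMSO wells lacking enzyme for full effect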
#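 Assay system: in-house recombinant HK5 (HKDC1) enzyme. Input: HKDC1 at 5 µg/mL. Medium: Tris pH 8.0 buffer with MgCl2, Tween-20, BSA, BME. Dosing: single 20 µM dose. Schedule: 90 min reaction incubation at room temperature, dark. Signal: resazurin-to-resorufin fluorescence via G6PDH and diaphorase coupling, 525/613 nm. Controls: DMSO-enzyme wells negative, buffer-substituted wells positive.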
# Granule exo CP1 – inhibitors of lytic granule exocytosis, confirmation, TALL-104 cells, flow cytometry, Cherry Pick01; shares compounds with Exocytosis inh; LAMP-1 externalization; stimulated with PMA plus thapsigargin; inhibition, % at 10 µM; 1,500 tested, 11% active; AID 651954, 2012; in the data active = inhibition above about 60%;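 also: 0% = stimulated vehicle wells and 100% = unstimulated wells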
# An asterisk follows results filed as active; . = no result given.
SMILES,Exocytosis inh,PfG6PD inh,ABHD5-PLIN5 inh,HKDC1 inh,Granule exo CP1
O=C(NCc1nc2ccccc2[nH]1)C1=C[C@H](c2ccccc2)C[C@H](OCc2ccc(CO)cc2)O1,13.6,-11.1,5.2,-1.2,.
N/C(=N\N=Cc1ccc2c(c1)OCO2)NN=Cc1ccc2c(c1)OCO2,34.0,-24.1,-29.1,-3.8,.
COc1ccc(NC(=O)CSc2nccn2Cc2ccc(F)cc2)cc1,-1.2,-3.6,-5.5,-2.7,.
CC(C)(C)NC(=O)NC(=O)CSc1ccc(S(=O)(=O)N2CCCCC2)cn1,1.5,32.5,-10.2,-5.8,.
COCc1cc(C)nc2sc(C(=O)Nc3ccc(C(=O)OC)cc3)c(N)c12,84.8*,36.8,-14.1,-0.3,-5.9
Cc1cc(C(=O)Nc2ccc(Nc3ccccc3)cc2)ccc1[N+](=O)[O-],63.9*,11.4,-2.5,1.4,-3.1
CC1=Nn2c(nnc2-c2n[nH]c3c2CCC3)SC1,7.1,-1.4,-2.6,-1.2,.
Cc1nnc(NC(=O)c2ccc(S(=O)(=O)N3CCc4ccccc4C3)cc2)o1,3.9,-38.2,-3.6,-6.2,.
CN(C)CCCN1C(=O)c2cccc3c([N+](=O)[O-])ccc(c23)C1=O,57.0*,44.0,-1.9,2.3,8.7
COc1ccc(/C(C)=N/NC(=O)CNC(=O)c2cccnc2)c(OC)c1,8.1,0.6,-8.1,-5.5,.
O=c1[nH]n2c(=O)c3c([nH]c2c1N=Nc1cccc(Cl)c1)CCC3,-4.8,-4.8,4.2,11.7,.
CCN(CC)CCn1c(=N)n(CC(=O)c2ccc(C)cc2)c2ccccc21,55.8*,31.7,14.4,-2.6,-12.1
CCOC(=O)C1(CCOc2ccccc2)CCN(Cc2cc(OC)c(O)c(OC)c2)CC1,76.6*,44.8,0.5,20.4,9.6
COc1ccc2nc(C)cc(N3CCN(c4ccccc4)CC3)c2c1,64.6*,-3.8,-1.3,2.9,-2.3
O=C(C[n+]1cccc(CNC(=O)c2ccc(OC(F)F)cc2)c1)Nc1ccc(F)cc1,0.1,3.8,10.9,-9.1,.
c1ccc(-c2nc(NCc3cccs3)c3ccccc3n2)cc1,10.0,-6.4,2.6,-1.1,.
Cc1ccc2cccc(NC(=O)c3ccc(Br)o3)c2n1,89.1*,1.3,-5.3,4.9,-4.2
CC(/C=C/c1ccccc1)=N\Nc1nc(C)cc(C)n1,-4.6,-1.4,-1.7,-14.1,.
COc1ccccc1C(=O)NCCC(=O)NCc1ccccn1,6.5,2.7,-0.1,-6.5,.
COc1ccc(-c2nnc(SCc3ccc(C(=O)O)cc3)n2N)cc1,-1.8,-0.1,0.2,-7.9,.
N#Cc1ccc(CSc2ccccn2)c(Cl)c1,80.7*,-0.8,9.8,5.5,-4.0
S=C(Nc1ccccc1Cl)NC1CC2CCCC(C1)N2C1CC1 (stereo not given),87.1*,16.5,-7.0,0.1,-3.4
CCC(=O)Nc1cccc(C(=O)c2ccccc2)c1,2.4,-5.0,2.8,-6.1,.
CCOC(=O)c1c(-c2ccccc2)oc2ccc(OCC(O)CN(C)C)cc12 (stereo not given),83.7*,-0.2,12.4,6.3,-2.6
CC1C(=O)N2CCCc3cc(S(=O)(=O)Nc4ccccc4C(N)=O)cc1c32 (stereo not given),-4.4,-17.8,0.7,-3.1,.
SMILES,Exocytosis inh,PfG6PD inh,ABHD5-PLIN5 inh,HKDC1 inh,Granule exo CP1
NS(=O)(=O)c1ccc(N2C(=O)CCCC2=O)cc1,2.3,-5.2,1.9,.,.
CCOC(=O)N1CCN(CCC(=O)c2ccc(Cl)cc2)CC1,35.1,16.8,0.7,4.9,.
COC(=O)c1c(NC(=O)CSc2nnc(CNc3ccc(Cl)cc3)o2)sc(C)c1C,91.7*,14.2,-3.2,-1.0,-2.8
COc1ccc(S(=O)(=O)N2CCCC2C(=O)Nc2ccc(C)cc2)cc1 (stereo not given),-1.7,-12.8,0.5,3.2,.
O=C1OC(c2ccccc2)=N/C1=C\C=C\c1ccccc1[N+](=O)[O-],-0.7,0.6,0.8,4.7,.
CCOC(=O)Nc1nc(-c2ccc(F)cc2F)cs1,65.1*,2.6,-4.6,-6.3,-13.7
OCCC1CN(CCCc2ccccc2)CCN1CCc1ccccc1 (stereo not given),61.2*,-6.3,-1.8,-5.4,-3.8
COc1cccc(CN(CCC(C)C)S(=O)(=O)c2cc(Br)ccc2Br)c1,9.6,19.7,-11.5,-3.9,.
Cc1cccc(Oc2sc(C(=O)c3ccccc3)c(N)c2C#N)c1C,65.6*,0.1,2.1,-0.3,5.3
CCOc1ccc(S(=O)(=O)n2cc(-c3ccc(F)cc3)c(N)n2)cc1,74.0*,12.9,-0.4,5.2,2.5
CCNC(=O)C1(C)CCCN(Cc2cc3ccccc3o2)C1 (stereo not given),-2.6,.,4.3,.,.
COC(=O)c1cc(-c2ccc(C)o2)nc2ccccc12,50.4,36.8,6.1,-0.8,.
Cc1csc(SCC(=O)NCc2ccccc2)n1,-1.9,-13.1,-2.4,-3.9,.
COC(=O)c1ccc(OCC(O)CN2CCc3cc(OC)c(OC)cc3C2c2ccccc2)cc1 (stereo not given),73.5*,-10.6,-4.8,-0.8,-12.1
CC1(C(=O)OCC(=O)Nc2nc(-c3ccc(F)c(F)c3)cs2)CC1(Cl)Cl (stereo not given),91.6*,15.3,-10.4,2.3,100.8*
O=C(CSc1nccn(-c2ccc(F)c(F)c2)c1=O)NC1CCCC1,23.1,4.9,-8.5,-2.7,.
CC(C)(C)c1cc(NCc2ccccn2)n2ncc(-c3ccc(Cl)cc3)c2n1,14.3,27.6,6.2,3.2,.
CCC1(C)CC2(CCCN(CCC(O)(c3ccccc3)c3ccccc3)C2)CCO1 (stereo not given),58.3*,9.9,-8.0,-3.1,-11.5
Oc1cc(OCc2ccccc2)ccc1-c1[nH]ncc1-c1ccccc1,100.1*,13.0,-18.4,-2.2,16.1
COc1ccccc1C(=O)Nc1cccc2cccnc12,56.1*,17.9,2.1,-2.5,-14.2
Cc1cccc(-c2nc(CS(=O)CC(=O)NCCc3ccc(Cl)cc3)c(C)o2)c1 (stereo not given),58.4*,1.5,12.1,1.5,-3.9
O=C1COc2ccc(C(=O)NC3CC3)cc2N1,1.2,0.4,-3.3,-2.5,.
COc1cc(CC(=O)OCC(=O)NCc2ccco2)cc(OC)c1OC,-1.2,-5.3,7.9,-6.7,.
Cc1nn(-c2ccc(Cl)cc2)c2[nH]c(CCl)cc(=O)c12,-5.0,-17.2,9.8,7.3,.
COc1cc(C(=O)Nc2ccc(S(=O)(=O)N3CCOCC3)cc2)c([N+](=O)[O-])cc1OC,74.3*,7.4,-0.5,3.8,-4.2
Cc1ccc(N2C(=O)CC(Sc3cccs3)C2=O)cc1 (stereo not given),86.4*,-5.9,-0.8,-4.0,-8.3
